Assay results taken from ChEMBL document CHEMBL1156308 (J Med Chem, 2010).

Experiments:
[1] = Biodistribution in baboon kidney cortex at 340 mg, iv after 15 mins; assay type: ADME, organism-based; details: papio hamadryas, read-out: Drug uptake
How it was run: (§1)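 Four anesthetized baboons were given ketamine 10 mg/kg i.m., with anesthesia held on O2, N2O and isoflurane 1–4%. They received a micro dose of the [11C]-labeled drug i.v. via a radial arm vein, followed by torso PET. TACs came from manually drawn organ ROIs and are reported as %ID/cc. µg/ml values were estimated from a 20 mg/kg dose and a 17 kg baboon, assuming the signal is intact drug.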

[2] = Biodistribution in baboon whole brain at 340 mg, iv after 30 mins; assay type: ADME, organism-based; details: papio hamadryas, read-out: Drug uptake
How it was run: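 Brain PET was acquired for 90 min after i.v. [11C]-labeled drug in anesthetized baboons (ketamine 10 mg/kg i.m.; O2/N2O/isoflurane 1–4%). The whole-brain ROI TAC is reported as %ID/cc. µg/ml was estimated assuming a 20 mg/kg dose, a 17 kg baboon, and that the signal is intact drug. Arterial blood was sampled over 90 min.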

[3] = Biodistribution in baboon plasma at 340 mg, iv after 15 mins; assay type: ADME, organism-based; details: papio hamadryas, read-out: Drug uptake
How it was run: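 Anesthetised baboons (ketamine 10 mg/kg i.m.; oxygen, nitrous oxide and isoflurane 1–4% during scanning) got a micro dose of [11C]-labelled drug i.v. via a radial arm vein; arterial blood was sampled serially over 90 min. Plasma %ID/cc was converted to µg/ml from the listed dose over a 17 kg baboon, assuming the signal is intact drug.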

[4] = Biodistribution in baboon liver at 340 mg, iv after 90 mins; assay type: ADME, organism-based; details: papio hamadryas, read-out: Drug uptake; how it was run: as §1
[5] = Biodistribution in baboon liver at 340 mg, iv after 15 mins; assay type: ADME, organism-based; details: papio hamadryas, read-out: Drug uptake; how it was run: as §1
[6] = Biodistribution in baboon lung at 340 mg, iv after 90 mins; assay type: ADME, organism-based; details: papio hamadryas, read-out: Drug uptake; how it was run: as §1
[7] = Biodistribution in baboon plasma at 340 mg, iv after 90 mins; assay type: ADME, organism-based; details: papio hamadryas, read-out: Drug uptake
How it was run: (§2)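 Anaesthetised baboons received [11C]-labelled drug i.v. (radial arm vein) by PET protocol. Arterial blood was drawn from a popliteal catheter every 5 s for 2 min, then at 2–90 min. Plasma activity is given as %ID/cc. µg/ml values were estimated from the human daily dose per kg scaled to a 17 kg baboon, assuming signal comes from intact drug.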

[8] = Biodistribution in baboon kidney cortex at 340 mg, iv after 90 mins; assay type: ADME, organism-based; details: papio hamadryas, read-out: Drug uptake; how it was run: as §1
[9] = Biodistribution in baboon heart at 340 mg, iv after 60 mins; assay type: ADME, organism-based; details: papio hamadryas, read-out: Drug uptake; how it was run: as §1
[10] = Biodistribution in baboon kidney medulla at 340 mg, iv after 60 mins; assay type: ADME, organism-based; details: papio hamadryas, read-out: Drug uptake; how it was run: as §1
[11] = Biodistribution in baboon heart at 340 mg, iv after 90 mins; assay type: ADME, organism-based; details: papio hamadryas, read-out: Drug uptake; how it was run: as §1
[12] = Biodistribution in baboon plasma at 340 mg, iv after 30 mins; assay type: ADME, organism-based; details: papio hamadryas, read-out: Drug uptake; how it was run: as §2
[13] = Biodistribution in baboon kidney medulla at 340 mg, iv after 90 mins; assay type: ADME, organism-based; details: papio hamadryas, read-out: Drug uptake; how it was run: as §1
[14] = Biodistribution in baboon kidney medulla at 340 mg, iv after 15 mins; assay type: ADME, organism-based; details: papio hamadryas, read-out: Drug uptake; how it was run: as §1
[15] = Biodistribution in baboon heart at 340 mg, iv after 15 mins; assay type: ADME, organism-based; details: papio hamadryas, read-out: Drug uptake; how it was run: as §1
[16] = Biodistribution in baboon lung at 340 mg, iv after 60 mins; assay type: ADME, organism-based; details: papio hamadryas, read-out: Drug uptake; how it was run: as §1
[17] = Biodistribution in baboon kidney cortex at 340 mg, iv after 60 mins; assay type: ADME, organism-based; details: papio hamadryas, read-out: Drug uptake; how it was run: as §1
[18] = Biodistribution in baboon liver at 340 mg, iv after 30 mins; assay type: ADME, organism-based; details: papio hamadryas, read-out: Drug uptake; how it was run: as §1
[19] = Biodistribution in baboon kidney cortex at 340 mg, iv after 30 mins; assay type: ADME, organism-based; details: papio hamadryas, read-out: Drug uptake; how it was run: as §1
[20] = Biodistribution in baboon lung at 340 mg, iv after 15 mins; assay type: ADME, organism-based; details: papio hamadryas, read-out: Drug uptake; how it was run: as §1
[21] = Biodistribution in baboon heart at 340 mg, iv after 30 mins; assay type: ADME, organism-based; details: papio hamadryas, read-out: Drug uptake; how it was run: as §1
[22] = Biodistribution in baboon whole brain at 340 mg, iv after 90 mins; assay type: ADME, organism-based; details: papio hamadryas, read-out: Drug uptake
How it was run: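 Brain PET ran 90 min after i.v. [11C]-labelled drug in anaesthetised baboons. Whole-brain regions of interest gave time-activity curves in %ID/cc. µg/ml values were estimated from baboon weight (17 kg) and the recommended human daily dose per kg, assuming signal comes from intact drug.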

[23] = Biodistribution in baboon liver at 340 mg, iv after 60 mins; assay type: ADME, organism-based; details: papio hamadryas, read-out: Drug uptake; how it was run: as §1
[24] = Biodistribution in baboon kidney medulla at 340 mg, iv after 30 mins; assay type: ADME, organism-based; details: papio hamadryas, read-out: Drug uptake; how it was run: as §1
[25] = Biodistribution in baboon whole brain at 340 mg, iv after 60 mins; assay type: ADME, organism-based; details: papio hamadryas, read-out: Drug uptake
How it was run: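 Baboons were anesthetized with ketamine 10 mg/kg i.m., then maintained on O2, N2O and isoflurane 1–4%. The [11C]-labeled drug was given i.v. as a micro dose through a radial arm vein. PET was acquired for 90 min. Whole-brain ROI time-activity curves were read in %ID/cc, and µg/ml was estimated assuming a 20 mg/kg dose, a 17 kg baboon and signal from intact drug.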

[26] = Biodistribution in baboon plasma at 340 mg, iv after 60 mins; assay type: ADME, organism-based; details: papio hamadryas, read-out: Drug uptake; how it was run: as §2
[27] = Biodistribution in baboon lung at 340 mg, iv after 30 mins; assay type: ADME, organism-based; details: papio hamadryas, read-out: Drug uptake; how it was run: as §1
[28] = Biodistribution in ip dosed cat brain; assay type: ADME, organism-based, Felis catus; details: in vivo
[29] = Plasma protein binding in baboon; assay type: ADME, cell-free; details: papio hamadryas, read-out: PPB (converted)
How it was run: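 [11C]-labelled drug was incubated 10 min at room temperature in pooled plasma from at least 4 baboons. Total radioactivity was counted, then the sample was ultrafiltered by centrifugation (10 min) and the filtrate counted. Result is expressed as % free fraction in plasma.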

[30] = Biodistribution in human CSF at 108.7 mg, po after 1 hr; assay type: ADME, organism-based, Cerebrospinal fluid; details: read-out: Drug uptake
[31] = Biodistribution in human CSF at 8.5 mg/kg, po after 2 hrs; assay type: ADME, organism-based, Cerebrospinal fluid; design: dose 8.5 mg/kg, route oral; details: read-out: Drug uptake
[32] = Lipophilicity, log D of the compound; assay type: physicochemical; details: octanol/water

For `N[11C](=O)c1cnccn1`, the concentration at 0.25 h [1] was 20500 ng/mL, the concentration at 0.5 h [2] was 21000 ng/mL and the concentration at 0.25 h [3] was 22000 ng/mL. For the same compound, the concentration at 1.5 h [4] was 19200 ng/mL, the concentration at 0.25 h [5] was 36100 ng/mL and the concentration at 1.5 h [6] was 18600 ng/mL. It also gave a concentration at 1.5 h [7] of 9040 ng/mL, a concentration at 1.5 h [8] of 9930 ng/mL and a concentration at 1 h [9] of 57.6 µg/mL. It also gave a concentration at 1 h [10] of 343 µg/mL, a concentration at 1.5 h [11] of 59.5 µg/mL and a concentration at 0.5 h [12] of 14600 ng/mL. For the same compound, the concentration at 1.5 h [13] was 229 µg/mL, the concentration at 0.25 h [14] was 617 µg/mL and the concentration at 0.25 h [15] was 67.8 µg/mL. The concentration at 1 h [16] was 22200 ng/mL, the concentration at 1 h [17] was 12600 ng/mL and the concentration at 0.5 h [18] was 27000 ng/mL. The concentration at 0.5 h [19] was 16600 ng/mL, the concentration at 0.25 h [20] was 35000 ng/mL and the concentration at 0.5 h [21] was 61.5 µg/mL. The concentration at 1.5 h [22] was 13700 ng/mL, the concentration at 1 h [23] was 22000 ng/mL and the concentration at 0.5 h [24] was 474 µg/mL. The concentration at 1 h [25] was 15700 ng/mL, the concentration at 1 h [26] was 11200 ng/mL and the concentration at 0.5 h [27] was 26500 ng/mL.
For `NNC(=O)c1ccncc1` [ISONIAZID], the Drug uptake [28] was 0.02 µg/g, the fraction unbound [29] was 0.0537 and the concentration at 1 h [30] was 310 ng/mL. For the same compound, the concentration at 2 h [31] was 1900 ng/mL.
For `NC(=O)c1cnccn1` [PYRAZINAMIDE], the fraction unbound [29] was 0.0868 and the logD [32] was -0.41.
With `CO[C@H]1/C=C/O[C@@]2(C)Oc3c(C)c(O)c4c(O)c(c(/C=N/N5CCN(C)CC5)c(O)c4c3C2=O)NC(=O)/C(C)=C\C=C\[C@H](C)[C@H](O)[C@@H](C)[C@@H](O)[C@@H](C)[C@H](OC(C)=O)[C@@H]1C` [RIFAMPIN] the fraction unbound [29] was 0.727.
